Compound activity (PubChem)
Shown are actives, neighbours in structure and some others; about 6% of the full set was active somewhere.
PTK2B oligo ant = antagonists of Pyk2 self-association, primary screen, Q293 cells, FERM NanoBiT luminescence, HTS | Protein-tyrosine kinase 2-beta (Homo sapiens), Q14289 | active compounds read low | z-score (the deposit names both 25 µM and 10 µM) | actives 0.83% (n = 99,000);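 active = Z-score of -3 or lower, scaled per plate to the spread of control and sample wells; inactive = z-score above -3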;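 note: negative z-score means lost luminescence so less FERM oligomerization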
Target sequence (Q14289 whole entry, looked up): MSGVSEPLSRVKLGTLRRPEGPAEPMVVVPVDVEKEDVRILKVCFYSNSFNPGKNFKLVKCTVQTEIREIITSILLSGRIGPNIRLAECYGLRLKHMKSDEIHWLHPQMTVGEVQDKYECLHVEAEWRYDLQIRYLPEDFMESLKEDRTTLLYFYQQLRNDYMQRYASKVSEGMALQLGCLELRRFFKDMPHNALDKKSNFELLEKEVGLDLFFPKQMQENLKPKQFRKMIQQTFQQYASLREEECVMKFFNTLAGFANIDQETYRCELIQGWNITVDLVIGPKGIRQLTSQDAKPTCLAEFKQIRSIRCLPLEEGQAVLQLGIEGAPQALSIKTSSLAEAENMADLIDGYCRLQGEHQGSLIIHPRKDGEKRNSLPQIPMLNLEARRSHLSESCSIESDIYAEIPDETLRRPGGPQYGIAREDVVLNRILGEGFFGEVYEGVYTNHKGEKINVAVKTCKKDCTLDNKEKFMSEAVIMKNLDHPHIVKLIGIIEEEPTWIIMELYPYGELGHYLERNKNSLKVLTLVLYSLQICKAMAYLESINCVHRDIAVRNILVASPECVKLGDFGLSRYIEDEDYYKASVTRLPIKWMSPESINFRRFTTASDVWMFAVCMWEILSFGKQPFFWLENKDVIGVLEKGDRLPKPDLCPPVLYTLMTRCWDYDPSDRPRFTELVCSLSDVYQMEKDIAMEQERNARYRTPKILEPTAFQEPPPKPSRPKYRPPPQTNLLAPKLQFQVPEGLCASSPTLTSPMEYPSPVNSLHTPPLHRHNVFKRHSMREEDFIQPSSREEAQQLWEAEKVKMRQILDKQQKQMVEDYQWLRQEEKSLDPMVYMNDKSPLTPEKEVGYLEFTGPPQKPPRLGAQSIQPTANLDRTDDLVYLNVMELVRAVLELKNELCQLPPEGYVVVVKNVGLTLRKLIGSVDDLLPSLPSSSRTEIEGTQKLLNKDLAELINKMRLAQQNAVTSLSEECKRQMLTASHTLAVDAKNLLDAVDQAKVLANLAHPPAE
Lung fibro prol = antiproliferative effect on LL 47 fibroblasts – human, LL 47 cells, CellTiter-Glo luminescence, primary screen; LL 47 human lung fibroblast viability, ATP luminescence; active compounds read low; viability, % at 10 µM; actives 1.1% (n = 85,000);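 active = viability at or below 50% in the single dose screen; inactive = viability above 50%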;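 note: compound exposure lasted 72 h before the ATP readout; 100% = median luminescence of untreated cell-only wells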
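Signal: luminescent ATP detection, CellTiter-Glo; assay system: LL 47 human lung fibroblasts; input: 1,150 cells/well; incubation: overnight cell rest, 72 h compound treatment at 37 °C; measure: % viability versus median cells-only luminescence; medium: IMEM growth medium with 15% fetal bovine serum; dosing: compound addition at 0.1% DMSO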
cytoskel mod = modifiers of F-actin cytoskeleton organization, primary screen, imaging, HUVEC, phalloidin staining, high-content imaging | HUVEC TNFa F-actin phalloidin imaging | inhibition, % at 2 µM | actives 0.18% (n = 91,000) | AID 836, 2007;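 active = inhibition above the batch mean plus 3 SD and confirmed as a hit by visual image inspection, cut at about 30% in these data, passing the limit was not always enough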
H69AR inhibit = proliferation blockers of H69AR lung cancer cells, primary screen, cell-based, human, 86K library; viability, % at 10 µM; actives 6% (n = 85,000); H69AR lung tumor viability, ATP luminescence, 72 h; active compounds read low;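 active = viability at or below 40%; inactive = viability above 40%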;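 note: multidrug resistant small cell line overexpressing MRP-1 efflux transporter; 100% = mean luminescence of untreated control wells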
Jurkat tox 60K = cytotoxicity toward Jurkat T cells, primary screen, cytotoxicity control, cell-based, Jurkat E6.1, 60K MLSMR library | actives 1.2% (n = 56,000) | inhibition, % at 4 µM | Jurkat E6.1 viability, ATP luminescence, 48 h;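 active = inhibition above the mean inhibition of all tested compounds plus 3 SD, cut at about 28% in these data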
HUVEC inhibit = inhibitors of HUVEC proliferation, primary screen, cell-based, 384-well | actives 1.1% (n = 86,000) | viability, % at 10 µM (by protocol) | CellTiter-Glo luminescence, 72 h; active compounds read low;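 active = viability at or below 30%; inactive = viability above 30%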;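 note: 100% = median luminescence of DMSO-only cell control wells on each plate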
Active calls of the source: *; · = no result given.

SMILES | PTK2B oligo ant | Lung fibro prol | cytoskel mod | H69AR inhibit | Jurkat tox 60K | HUVEC inhibit
O=C(OCC(=O)N1CCN(C(=O)c2ccco2)CC1)c1cc(-c2ccco2)nc2ccccc12 | 0.63 | 99.2 | 7.4 | 60.2 | · | 94.2
COc1ccc(-c2nc(C#N)c(NCCCn3ccnc3)o2)cc1OC | 1.47 | 108.9 | -12.8 | 91.3 | · | 106.0
CN(C)c1ccc(/C=C(\C#N)C(=O)Nc2nc3c(s2)CCN(Cc2ccccc2)C3)cc1 | -1.31 | 82.5 | 10.6 | 2.4* | · | 23.5*
Cc1nn(-c2cc(N3CCCCC3)ccc2[N+](=O)[O-])c(=O)c2ccccc12 | -3.76* | 101.8 | 1.7 | 86.9 | · | 103.3
Cc1ccc2c(c1)/C(=N/OS(=O)(=O)c1ccccc1)CCS2 | 0.61 | · | 17.7 | · | · | ·
O=[N+]([O-])c1cccc(-c2nc(-c3cccs3)c(-c3cccs3)[nH]2)c1 | -2.31 | · | -16.6 | · | · | ·
COc1cc(CNCc2ccco2)ccc1OCc1ccccc1 | 1.22 | · | 46.1* | · | · | ·
COc1cc(OC)cc(-c2cc3nc(C)cc(N4CCN(C(=O)c5ccco5)CC4)n3n2)c1 | · | · | -7.3 | · | · | ·
CCC(O)CNc1nc(-n2nc(C)cc2C)nc2sc3c(c12)CCCC3 (centres undefined) | · | 80.1 | · | 8.4* | -4.1 | 103.8
O=C(CN(CC1CCCO1)C(=O)CNS(=O)(=O)c1ccc(Cl)cc1)NCCc1ccccc1 (centres undefined) | -0.1 | 97.7 | -25.6 | 82.0 | · | 89.0
Clc1cccc(CSc2nnc(-c3c[nH]c4ccccc34)o2)c1 | -1.03 | · | -13.8 | · | · | ·
O=C(CSC1=NCCN1)NC12CC3CC(CC(C3)C1)C2 | 0.89 | 95.9 | -4.9 | 15.5* | -4.7 | 89.3
O=c1[nH]c(NCc2ccccc2)nc2c1CCCC2 | 0.6 | 98.6 | · | 88.1 | -3.0 | 100.1
O=S(=O)(Nc1ccc(-c2nc3ccccc3o2)cc1)c1ccccc1 | -3.45* | 99.4 | -3.6 | 91.7 | 4.9 | 91.4
Cc1cccc(N2C(=O)CC(Sc3nnc(C)s3)C2=O)c1 (centres undefined) | 0.32 | 100.0 | -10.2 | 112.8 | · | 95.9
O=[N+]([O-])c1ccc(N=Nc2ccc(O)cc2O)cc1 | -1.27 | 40.4* | · | 3.2* | · | 18.3*
Cc1ccc(N2CC(C(=O)Nc3ccc4c(c3)OCO4)CC2=O)cc1 (centres undefined) | -0.03 | 103.7 | 23.3 | 92.0 | 3.0 | 93.3
CCc1ccccc1NC(=O)c1ccc(CN2CCC(Cc3ccccc3)CC2)cc1 | 0.15 | · | -10.0 | · | · | ·
O=C(COc1ccc(/C=N/NC(=O)c2ccccc2)cc1)Nc1ccc([N+](=O)[O-])cc1 | 0.21 | · | 16.2 | · | · | ·
CCCCCNc1nc(N2CCCC2)c2c(c1C#N)CCN(C)C2 | 0.82 | 38.6* | 9.6 | 2.1* | · | 4.9*
N#CC1=C(N)NC(SCc2ccc(Br)cc2)=C(C#N)C12CCCCC2 | -2.26 | 87.3 | -6.0 | 59.1 | · | 56.9
CCOC(=O)Cn1c(-c2cccnc2Cl)nc2cc(Cl)c(Cl)cc21 | -3.76* | · | -3.2 | · | · | ·
CC(/C=N\NC(=O)Cn1c(C)nc2ccccc21)=C\c1ccccc1 | 0.57 | · | 0.2 | · | · | ·
CCOC(=O)Cn1c(-c2cccnc2Cl)nc2cc(C)c(C)cc21 | -0.84 | · | 14.8 | · | · | ·
CCOC(=O)NC1(NCc2ccccc2)Oc2ccccc2O1 | 1.49 | 93.5 | -3.7 | 19.4* | 15.9 | 77.0
CCC(=O)N/C(=N\OCc1ccc(F)cc1)c1nonc1NC(=O)CC | 0.2 | · | · | · | · | ·
O=c1c2ccccc2nc2c3ccccc3c(NCCN3CCOCC3)nn12 | · | 33.1* | -6.3 | 18.9* | · | 35.9
Cn1c(C(=O)NC2CCCCCC2)cc2c(=O)n(C)c3ccccc3c21 | · | 92.9 | -14.1 | 12.4* | 1.2 | 60.0
CCC(C)NC(=O)CSc1nc2ccc(N3CCOCC3)cc2c(=O)n1CCc1ccccc1 (centres undefined) | · | 97.2 | · | 37.8* | · | 82.9
CCn1nnnc1SCC(=O)c1ccc(NC(C)=O)cc1 | 0.15 | 99.4 | 1.6 | 91.0 | -8.4 | 90.0
